Reference: ChEMBL document CHEMBL3091364, “Benzyloxybenzylammonium chlorides: Simple amine salts that display anticonvulsant activity” (Bioorg Med Chem, 2013)

Assays:
[1] = target: T1, Alpha-2C adrenergic receptor (Homo sapiens) (UniProt P18825); assay: Inhibition of adrenergic alpha-2C receptor (unknown origin) at 10 uM relative to control
T1 sequence (whole entry): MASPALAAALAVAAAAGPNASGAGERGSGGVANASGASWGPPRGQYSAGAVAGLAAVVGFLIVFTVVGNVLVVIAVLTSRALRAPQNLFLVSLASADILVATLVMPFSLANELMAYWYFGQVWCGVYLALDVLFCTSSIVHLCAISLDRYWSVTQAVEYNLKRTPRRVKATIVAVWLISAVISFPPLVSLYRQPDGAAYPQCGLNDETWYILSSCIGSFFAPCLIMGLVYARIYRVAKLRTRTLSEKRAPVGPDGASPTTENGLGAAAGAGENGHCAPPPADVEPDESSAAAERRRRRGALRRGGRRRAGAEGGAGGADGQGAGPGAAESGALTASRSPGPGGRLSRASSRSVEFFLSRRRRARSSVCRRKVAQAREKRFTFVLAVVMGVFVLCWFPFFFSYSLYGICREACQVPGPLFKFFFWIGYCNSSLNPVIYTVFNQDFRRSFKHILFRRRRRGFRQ

[2] = target: Kappa-type opioid receptor (Homo sapiens) (UniProt P41145); assay: Inhibition of kappa opioid receptor (unknown origin) at 10 uM relative to control
Kappa-type opioid receptor (Homo sapiens), sequence (P41145 whole entry): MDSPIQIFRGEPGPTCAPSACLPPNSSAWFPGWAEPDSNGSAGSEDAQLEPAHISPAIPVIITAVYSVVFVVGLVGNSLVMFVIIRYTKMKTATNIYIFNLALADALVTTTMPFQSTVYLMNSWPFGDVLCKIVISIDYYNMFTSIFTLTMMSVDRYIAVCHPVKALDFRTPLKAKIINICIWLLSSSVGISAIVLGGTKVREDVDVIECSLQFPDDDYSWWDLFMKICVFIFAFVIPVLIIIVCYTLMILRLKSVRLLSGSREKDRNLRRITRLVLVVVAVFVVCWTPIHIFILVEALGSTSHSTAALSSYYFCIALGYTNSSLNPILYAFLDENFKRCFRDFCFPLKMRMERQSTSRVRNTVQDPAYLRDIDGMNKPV

[3] = Toxicity in po dosed albino Sprague-Dawley rat assessed as behavioral changes measured at 0.25 to 4 hrs; format: organism-based; details: in vivo
Method in brief: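 Male albino Sprague-Dawley rats given compound intraperitoneally or orally (NINDS ASP); neurological impairment judged from behavioral toxicity effects. Preset screening doses (e.g., 30 mg/kg); for adequately active compounds, TD50 (mg/kg, 95% confidence intervals) derived from dose–effect data at time of peak effect.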

[4] = target: Histamine H3 receptor (Homo sapiens) (UniProt Q9Y5N1); assay: Inhibition of histamine H3 receptor (unknown origin) at 10 uM relative to control
Histamine H3 receptor (Homo sapiens), sequence (Q9Y5N1 whole entry): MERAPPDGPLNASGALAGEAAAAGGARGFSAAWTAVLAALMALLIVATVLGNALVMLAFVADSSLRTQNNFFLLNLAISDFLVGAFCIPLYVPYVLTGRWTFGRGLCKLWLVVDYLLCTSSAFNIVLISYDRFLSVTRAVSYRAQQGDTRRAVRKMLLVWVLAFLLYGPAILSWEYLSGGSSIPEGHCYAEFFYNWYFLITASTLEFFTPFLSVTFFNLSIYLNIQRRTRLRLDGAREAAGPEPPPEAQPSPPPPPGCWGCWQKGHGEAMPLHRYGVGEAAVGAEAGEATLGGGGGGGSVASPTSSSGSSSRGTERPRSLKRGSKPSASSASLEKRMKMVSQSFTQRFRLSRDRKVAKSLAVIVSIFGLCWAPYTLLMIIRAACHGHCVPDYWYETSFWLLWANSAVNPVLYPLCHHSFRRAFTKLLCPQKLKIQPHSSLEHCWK

[5] = target: D(3) dopamine receptor (Homo sapiens) (UniProt P35462); assay: Inhibition of dopaminergic D3 receptor (unknown origin) at 10 uM relative to control
D(3) dopamine receptor (Homo sapiens), sequence (P35462 whole entry): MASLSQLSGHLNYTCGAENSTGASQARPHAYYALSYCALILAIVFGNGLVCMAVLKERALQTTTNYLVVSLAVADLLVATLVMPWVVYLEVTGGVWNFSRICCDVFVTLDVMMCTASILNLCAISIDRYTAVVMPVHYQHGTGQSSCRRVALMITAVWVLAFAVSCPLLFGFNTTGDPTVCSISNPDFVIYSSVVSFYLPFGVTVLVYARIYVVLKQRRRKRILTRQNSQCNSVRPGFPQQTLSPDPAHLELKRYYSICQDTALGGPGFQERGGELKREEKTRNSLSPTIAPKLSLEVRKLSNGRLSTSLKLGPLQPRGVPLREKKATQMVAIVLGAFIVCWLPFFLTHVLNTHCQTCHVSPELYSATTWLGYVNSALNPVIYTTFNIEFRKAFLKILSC

[6] = Solubility of the compound in water at 300 uM; format: physicochemical
Method in brief: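 Hydrochloride salts checked for dissolution in water at 300 µM.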

[7] = target: Muscarinic acetylcholine receptor M3 (Homo sapiens) (UniProt P20309); assay: Inhibition of muscarinergic M3 receptor (unknown origin) at 10 uM relative to control
Muscarinic acetylcholine receptor M3 (Homo sapiens), sequence (P20309 whole entry, looked up): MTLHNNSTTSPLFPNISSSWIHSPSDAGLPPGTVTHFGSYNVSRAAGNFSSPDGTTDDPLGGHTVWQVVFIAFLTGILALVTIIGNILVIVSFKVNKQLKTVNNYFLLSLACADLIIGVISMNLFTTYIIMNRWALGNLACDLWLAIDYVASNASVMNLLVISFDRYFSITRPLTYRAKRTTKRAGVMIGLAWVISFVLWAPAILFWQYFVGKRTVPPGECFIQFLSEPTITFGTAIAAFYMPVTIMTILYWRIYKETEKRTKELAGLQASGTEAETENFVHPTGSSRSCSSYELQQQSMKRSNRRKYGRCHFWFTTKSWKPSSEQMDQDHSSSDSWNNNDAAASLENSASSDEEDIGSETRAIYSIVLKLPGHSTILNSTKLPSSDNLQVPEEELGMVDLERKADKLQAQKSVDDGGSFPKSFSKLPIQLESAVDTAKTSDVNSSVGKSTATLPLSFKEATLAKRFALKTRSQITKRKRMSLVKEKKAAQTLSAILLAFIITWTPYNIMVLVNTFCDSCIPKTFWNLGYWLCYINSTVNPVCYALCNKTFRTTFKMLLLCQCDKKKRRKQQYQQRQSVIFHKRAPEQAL

[8] = target: T2, D(4) dopamine receptor (Homo sapiens) (UniProt P21917); assay: Inhibition of dopaminergic D4 receptor (unknown origin) at 10 uM relative to control
T2 sequence (whole entry): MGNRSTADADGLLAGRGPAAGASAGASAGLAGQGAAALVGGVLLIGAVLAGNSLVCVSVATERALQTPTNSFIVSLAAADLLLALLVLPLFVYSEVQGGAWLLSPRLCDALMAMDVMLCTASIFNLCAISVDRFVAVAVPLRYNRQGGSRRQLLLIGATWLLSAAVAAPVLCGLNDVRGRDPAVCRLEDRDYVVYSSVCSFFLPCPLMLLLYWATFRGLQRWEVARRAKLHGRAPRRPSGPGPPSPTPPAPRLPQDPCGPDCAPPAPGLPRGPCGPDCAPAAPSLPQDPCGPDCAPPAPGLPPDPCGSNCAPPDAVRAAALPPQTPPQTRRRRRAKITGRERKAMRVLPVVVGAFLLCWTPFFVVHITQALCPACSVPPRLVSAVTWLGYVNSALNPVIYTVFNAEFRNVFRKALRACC

[9] = target: T3, 5-hydroxytryptamine receptor 2C (Homo sapiens) (UniProt P28335); assay: Inhibition of 5-HT2C receptor (unknown origin) at 10 uM relative to control
T3 sequence (whole entry): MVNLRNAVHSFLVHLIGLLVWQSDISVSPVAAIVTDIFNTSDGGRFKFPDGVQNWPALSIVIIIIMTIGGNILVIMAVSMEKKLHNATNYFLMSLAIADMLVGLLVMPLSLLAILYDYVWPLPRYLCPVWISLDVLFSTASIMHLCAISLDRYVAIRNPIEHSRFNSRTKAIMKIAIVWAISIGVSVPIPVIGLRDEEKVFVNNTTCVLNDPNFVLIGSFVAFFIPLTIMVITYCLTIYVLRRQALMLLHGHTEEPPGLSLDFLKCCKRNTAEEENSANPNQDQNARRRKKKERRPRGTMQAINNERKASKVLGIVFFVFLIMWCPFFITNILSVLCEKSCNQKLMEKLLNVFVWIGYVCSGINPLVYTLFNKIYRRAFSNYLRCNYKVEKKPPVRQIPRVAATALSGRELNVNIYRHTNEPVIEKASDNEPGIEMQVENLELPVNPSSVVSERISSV

[10] = target: 5-hydroxytryptamine receptor 1D (Homo sapiens) (UniProt P28221); assay: Inhibition of 5-HT1D receptor (unknown origin) at 10 uM relative to control
5-hydroxytryptamine receptor 1D (Homo sapiens), sequence (P28221 whole entry): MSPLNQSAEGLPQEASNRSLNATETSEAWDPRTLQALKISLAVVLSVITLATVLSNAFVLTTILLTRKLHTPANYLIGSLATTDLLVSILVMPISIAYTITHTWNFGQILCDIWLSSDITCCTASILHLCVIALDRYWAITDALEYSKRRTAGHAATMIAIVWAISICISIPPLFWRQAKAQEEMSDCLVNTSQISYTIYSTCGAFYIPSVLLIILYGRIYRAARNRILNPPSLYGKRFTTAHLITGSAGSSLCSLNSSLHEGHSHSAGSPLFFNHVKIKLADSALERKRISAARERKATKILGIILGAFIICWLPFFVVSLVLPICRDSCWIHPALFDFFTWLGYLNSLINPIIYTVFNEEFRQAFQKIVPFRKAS

[11] = target: Delta-type opioid receptor (Homo sapiens) (UniProt P41143); assay: Inhibition of delta opioid receptor (unknown origin) at 10 uM relative to control
Delta-type opioid receptor (Homo sapiens), sequence (P41143 whole entry): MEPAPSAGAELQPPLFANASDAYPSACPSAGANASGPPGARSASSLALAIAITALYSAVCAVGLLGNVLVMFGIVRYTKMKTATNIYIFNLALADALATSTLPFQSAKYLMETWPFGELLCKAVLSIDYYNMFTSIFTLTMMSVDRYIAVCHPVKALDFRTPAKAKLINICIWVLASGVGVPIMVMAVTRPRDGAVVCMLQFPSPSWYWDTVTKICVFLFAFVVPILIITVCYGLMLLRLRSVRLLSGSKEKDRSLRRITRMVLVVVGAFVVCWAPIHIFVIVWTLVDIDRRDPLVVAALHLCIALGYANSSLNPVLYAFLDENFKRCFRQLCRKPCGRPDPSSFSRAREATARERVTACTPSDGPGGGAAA

[12] = target: Histamine H2 receptor (Homo sapiens) (UniProt P25021); assay: Inhibition of histamine H2 receptor (unknown origin) at 10 uM relative to control
Histamine H2 receptor (Homo sapiens), sequence (P25021 whole entry): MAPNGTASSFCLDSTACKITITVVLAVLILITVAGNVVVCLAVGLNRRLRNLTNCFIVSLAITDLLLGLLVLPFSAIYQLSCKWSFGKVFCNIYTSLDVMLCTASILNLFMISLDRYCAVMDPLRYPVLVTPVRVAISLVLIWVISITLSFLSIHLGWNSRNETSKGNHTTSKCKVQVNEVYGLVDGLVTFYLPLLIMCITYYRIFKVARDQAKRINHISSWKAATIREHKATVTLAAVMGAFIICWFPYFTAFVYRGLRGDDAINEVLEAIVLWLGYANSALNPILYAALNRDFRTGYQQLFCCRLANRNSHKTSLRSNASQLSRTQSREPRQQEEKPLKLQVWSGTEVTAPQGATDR

[13] = target: T4, Muscarinic acetylcholine receptor M2 (Homo sapiens) (UniProt P08172); assay: Inhibition of muscarinergic M2 receptor (unknown origin) at 10 uM relative to control
T4 sequence (whole entry): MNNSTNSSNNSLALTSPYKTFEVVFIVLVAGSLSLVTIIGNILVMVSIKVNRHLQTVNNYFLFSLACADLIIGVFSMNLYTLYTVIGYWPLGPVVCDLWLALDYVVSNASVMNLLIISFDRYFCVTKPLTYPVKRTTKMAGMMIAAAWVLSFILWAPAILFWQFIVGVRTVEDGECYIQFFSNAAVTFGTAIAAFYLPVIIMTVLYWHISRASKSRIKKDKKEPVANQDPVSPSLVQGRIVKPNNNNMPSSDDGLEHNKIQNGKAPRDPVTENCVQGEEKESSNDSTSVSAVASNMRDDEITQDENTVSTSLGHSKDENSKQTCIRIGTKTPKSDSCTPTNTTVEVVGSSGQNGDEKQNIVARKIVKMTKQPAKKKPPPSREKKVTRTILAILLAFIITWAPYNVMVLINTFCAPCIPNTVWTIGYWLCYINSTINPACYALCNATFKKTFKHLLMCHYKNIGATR

SMILES	inhibition [1] [%]	inhibition [2] [%]	inhibition [4] [%]	inhibition [5] [%]	solubility [6]	inhibition [7] [%]	inhibition [8] [%]	inhibition [9] [%]	inhibition [10] [%]	inhibition [11] [%]	inhibition [12] [%]	inhibition [13] [%]	TD50 [3] [mg/kg]
Cl.NCc1ccc(OCc2ccccc2OC(F)(F)F)cc1	40.2	6.6	11.8	33.9	soluble	19.5	94.6	39.7	0.5	23	5.8	3.8	> 30
Cl.NCc1ccc(OCc2cccc(Cl)c2)cc1	81.1	13.9	19.3	38.1	soluble	11.9	79.4	-4.3	-0.7	17	-7.4	13.1	> 30
Cl.NCc1ccc(OCc2ccccc2)cc1	47.6	6	11.2	14.3	soluble	1	27.4	38.2	-3.3	22	-4	-2.5	> 30
Cl.NCc1ccc(OCc2ccccc2F)cc1	33	3.6	-0.4	24.1	soluble	12.7	44	32.6	–	17	1.6	-7.5	> 30
Cl.NCc1ccc(OCc2ccc(OC(F)(F)F)cc2)cc1	42.2	2.6	21.1	13.3	soluble	-6.5	-0.2	4.2	4.9	21	-2.7	1.9	> 30

More lines, main results first:

inhibition [1] [%]	inhibition [2] [%]	inhibition [4] [%]	inhibition [5] [%]	solubility [6]	inhibition [7] [%]	inhibition [8] [%]	inhibition [9] [%]	inhibition [10] [%]	inhibition [11] [%]	inhibition [12] [%]	inhibition [13] [%]	SMILES	TD50 [3] [mg/kg]
40.2	14.2	35	16.7	soluble	7	19.5	11.1	12.7	17	29.7	12.6	Cl.NCc1ccc(OCc2ccc(F)cc2)cc1	> 30
46.6	9.8	21.7	33.5	soluble	-3.5	22.1	33	12.3	0.9	4.2	4.5	Cl.NCc1ccc(OCc2cccc(OC(F)(F)F)c2)cc1	> 30
52.1	16.6	35.3	22.6	soluble	13.7	24.7	13.2	1.6	13	16.8	10.9	Cl.NCc1ccc(OCc2ccc(Cl)cc2)cc1	> 30
–	1.3	-2.8	14	soluble	-2.1	9.9	41.2	–	18	–	-6	Cl.NCc1ccc(OCc2cccc(F)c2)cc1	> 30
